Measurements reported in ChEMBL document CHEMBL1123892, “Renin inhibitors based on novel dipeptide analogues. Incorporation of the dehydrohydroxyethylene isostere at the scissile bond” (J Med Chem, 1987).

What was measured:
Renin = biological target: T1, Renin (Homo sapiens, UniProt P00797); test: Inhibition of human renin
T1 sequence (P00797 whole entry): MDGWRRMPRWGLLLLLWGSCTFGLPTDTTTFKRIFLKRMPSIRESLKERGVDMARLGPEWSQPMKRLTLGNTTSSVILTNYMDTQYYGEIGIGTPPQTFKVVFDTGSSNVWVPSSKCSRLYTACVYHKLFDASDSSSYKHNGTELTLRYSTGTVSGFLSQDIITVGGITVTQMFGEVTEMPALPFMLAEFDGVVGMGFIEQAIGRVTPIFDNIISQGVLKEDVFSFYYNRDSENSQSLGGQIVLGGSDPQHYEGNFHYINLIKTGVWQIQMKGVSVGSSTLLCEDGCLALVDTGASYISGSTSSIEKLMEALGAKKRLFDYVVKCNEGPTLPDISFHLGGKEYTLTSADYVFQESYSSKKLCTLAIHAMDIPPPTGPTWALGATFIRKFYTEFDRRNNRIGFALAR
Summary of the method: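 Purified human renal renin, 0.24 mGu, with pure human angiotensinogen (0.21 μM) at 37 °C in 0.135 M maleate pH 6.0 containing 3 mM EDTA, 1.4 mM PMSF, 0.44% BSA and 1% DMSO (final). At least three inhibitor concentrations bracketing the IC50 preincubated with enzyme 5 min, then 10.0 min reaction stopped by freezing. Angiotensin I read by RIA; IC50 by regression of percent inhibition.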

Renin (Homo sapiens) [1] = biological target: T2, Renin (Homo sapiens) (UniProt P00797); test: Compound was evaluated for percent inhibition of renin at a concentration of 5e-8M at 60 min pre-incubation time
T2 sequence (whole entry): T1 sequence (P00797 whole entry)
Summary of the method: (§1)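 Purified human renal renin with pure human angiotensinogen (0.21 μM final) in 0.135 M maleate buffer pH 6.0, 3 mM EDTA, 1.4 mM PMSF, 0.44% BSA, 1% DMSO. Inhibitor at one fixed concentration, preincubated with renin 5 or 60 min at 37 °C before substrate addition. Reaction then ran 10.0 min, stopped by freezing. Angiotensin I measured by radioimmunoassay; percent inhibition reported.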

Renin (Homo sapiens) [2] = biological target: T2, Renin (Homo sapiens); test: Compound was evaluated for percent inhibition of renin at a concentration of 5e-8M at 5 min pre-incubation time; summary of the method: as §1
Renin (Homo sapiens) [3] = biological target: T2, Renin (Homo sapiens); test: Compound was evaluated for percent inhibition of renin at a concentration of 2.5*10e-8 M at 5 min pre-incubation time; summary of the method: as §1
Renin (Homo sapiens) [4] = biological target: T2, Renin (Homo sapiens); test: Compound was evaluated for percent inhibition of renin at a concentration of 2.5*10e-8 M at 60 min preincubation time; summary of the method: as §1
Renin (Homo sapiens) [5] = biological target: T2, Renin (Homo sapiens); test: Compound was evaluated for percent inhibition of renin at a concentration of 1E-8M at 60 min pre-incubation time; summary of the method: as §1
Renin (Homo sapiens) [6] = biological target: T2, Renin (Homo sapiens); test: Compound was evaluated for percent inhibition of renin at a concentration of 1E-8M at 5 min pre-incubation time; summary of the method: as §1
Renin (Homo sapiens) [7] = biological target: T2, Renin (Homo sapiens); test: Compound was evaluated for percent inhibition of renin at a concentration of 4E-7M at 60 min pre-incubation time; summary of the method: as §1
Renin (Homo sapiens) [8] = biological target: T2, Renin (Homo sapiens); test: Compound was evaluated for percent inhibition of renin at a concentration of 4E-7M at 5 min pre-incubation time; summary of the method: as §1
Renin (Homo sapiens) [9] = biological target: T2, Renin (Homo sapiens); test: Compound was evaluated for percent inhibition of renin at a concentration of 5E-8 M at 60 min pre-incubation time; summary of the method: as §1
Renin (Homo sapiens) [10] = biological target: T2, Renin (Homo sapiens); test: Compound was evaluated for percent inhibition of renin at a concentration of 5E-8 M at 5 min pre-incubation time; summary of the method: as §1

SMILES	IC50 (Renin)	further results
C=C(C[C@H](O)[C@H](CC1CCCCC1)NC(=O)[C@H](CC(C)C)NC(=O)[C@H](Cc1ccccc1)NC(=O)OC(C)(C)C)C(=O)NCCC(C)C	4 nM	–
C=C(C[C@H](O)[C@H](CC1CCCCC1)NC(=O)[C@H](Cc1c[nH]cn1)NC(=O)[C@H](Cc1ccccc1)NC(=O)CC(C)(C)C)C(=O)NC	2 nM	–
CC(C)CCNC(=O)[C@@](C)(O)C[C@H](O)[C@H](CC1CCCCC1)NC(=O)[C@H](Cc1c[nH]cn1)NC(=O)[C@H](Cc1ccccc1)NC(=O)OC(C)(C)C	5.5 nM	–
CC(C)CNC(=O)[C@](O)(CN)C[C@H](O)[C@H](CC1CCCCC1)NC(=O)[C@H](Cc1c[nH]cn1)NC(=O)[C@H](Cc1ccccc1)NC(=O)OC(C)(C)C	15 nM	–
C=C(C[C@H](O)[C@H](CC1CCCCC1)NC(=O)[C@H](CC(C)C)NC(=O)[C@H](Cc1ccccc1)NC(=O)OCC)C(=O)NCC(C)C	5 nM	–
C=C(C[C@H](O)[C@H](CC1CCCCC1)NC(=O)[C@H](Cc1c[nH]cn1)NC(=O)[C@H](Cc1ccccc1)NC(=O)OC(C)(C)C)C(=O)NCCC(C)C	1.5 nM	–
CC(C)CCNC(=O)[C@](C)(O)C[C@H](O)[C@H](CC1CCCCC1)NC(=O)[C@H](Cc1c[nH]cn1)NC(=O)[C@H](Cc1ccccc1)NC(=O)OC(C)(C)C	50 nM	–
CC(C)CNC(=O)[C@@](O)(CCl)C[C@H](O)[C@H](CC1CCCCC1)NC(=O)[C@H](Cc1c[nH]cn1)NC(=O)[C@H](Cc1ccccc1)NC(=O)OC(C)(C)C	20 nM	–
C=C(C[C@H](O)[C@H](CC1CCCCC1)NC(=O)[C@H](Cc1c[nH]cn1)NC(=O)[C@H](Cc1ccccc1)NC(=O)OCC)C(=O)NCCC(C)C	3 nM	–
C=C(C[C@H](O)[C@H](CC1CCCCC1)NC(=O)[C@H](C)NC(=O)[C@H](Cc1ccccc1)NC(=O)OC(C)(C)C)C(=O)NCCc1ccccc1	150 nM	–
C=C(C[C@H](O)[C@H](CC1CCCCC1)NC(=O)[C@H](C)NC(=O)[C@H](Cc1ccccc1)NC(=O)OC(C)(C)C)C(=O)NC	50 nM	inhibition (Renin (Homo sapiens) [1]): 37%; inhibition (Renin (Homo sapiens) [2]): 44%
CC(C)CNC(=O)[C@@](O)(CN)C[C@H](O)[C@H](CC1CCCCC1)NC(=O)[C@H](Cc1cnc[nH]1)NC(=O)[C@H](Cc1ccccc1)NC(=O)OC(C)(C)C	35 nM	–
C=C(C[C@H](O)[C@H](CC1CCCCC1)NC(=O)[C@H](CC(C)C)NC(=O)[C@H](Cc1ccccc1)NC(=O)OCC)C(=O)NCC(C)(C)CN(C)C	10 nM	–
C=C(C[C@H](O)[C@H](CC1CCCCC1)NC(=O)[C@H](C)NC(=O)[C@H](Cc1ccccc1)NC(=O)OC(C)(C)C)C(=O)NCC(C)(C)CN(C)C	25 nM	–
C=C(C[C@H](O)[C@H](CC(C)C)NC(=O)[C@H](C)NC(=O)[C@H](Cc1ccccc1)NC(=O)OC(C)(C)C)C(=O)N[C@H](O)CC(C)C	6000 nM	–
CNC(=O)C1(C[C@H](O)[C@H](CC2CCCCC2)NC(=O)[C@H](C)NC(=O)[C@H](Cc2ccccc2)NC(=O)OC(C)(C)C)CO1 (stereo partly drawn)	40 nM	–
C=C(C[C@H](O)[C@H](CC1CCCCC1)NC(=O)[C@H](C)NC(=O)[C@H](Cc1ccccc1)NC(=O)OC(C)(C)C)C(=O)NCC(C)C	10 nM	–

SMILES	IC50 (Renin)	further results
CC(C)CNC(=O)[C@](O)(CN=[N+]=[N-])C[C@H](O)[C@H](CC1CCCCC1)NC(=O)[C@H](Cc1cnc[nH]1)NC(=O)[C@H](Cc1ccccc1)NC(=O)OC(C)(C)C	1 nM	–
CC(C)CCNC(=O)C1(C[C@H](O)[C@H](CC2CCCCC2)NC(=O)[C@H](C)NC(=O)[C@H](Cc2ccccc2)NC(=O)OC(C)(C)C)CO1 (stereo partly drawn)	25 nM	inhibition (Renin (Homo sapiens) [3]): 66%; inhibition (Renin (Homo sapiens) [4]): 61%
C=C(C[C@H](O)[C@H](CC(C)C)NC(=O)[C@H](C)NC(=O)[C@H](Cc1ccccc1)NC(=O)OC(C)(C)C)C(=O)NCCC(C)C	200 nM	–
C=C(C[C@H](O)[C@H](CC1CCCCC1)NC(=O)[C@H](C)NC(=O)[C@H](Cc1ccccc1)NC(=O)OC(C)(C)C)C(=O)NCCC(C)C	10 nM	inhibition (Renin (Homo sapiens) [5]): 31%; inhibition (Renin (Homo sapiens) [6]): 38%
C=C(C[C@H](O)[C@H](CC(C)C)NC(=O)[C@H](C)NC(=O)[C@H](Cc1ccccc1)NC(=O)OC(C)(C)C)C(=O)NCC(C)C	400 nM	inhibition (Renin (Homo sapiens) [7]): 43%; inhibition (Renin (Homo sapiens) [8]): 48%
C=C(C[C@H](O)[C@H](CC1CCCCC1)NC(=O)[C@H](Cc1c[nH]cn1)NC(=O)[C@H](Cc1ccccc1)NC(=O)OC(C)(C)C)C(=O)NCC(C)C	2 nM	–
C=C(C[C@H](O)[C@H](CC1CCCCC1)NC(=O)C(Cc1c[nH]cn1)NC(=O)C(C)(O)c1ccccc1)C(=O)NCCC(C)C (stereo partly drawn)	100 nM	–
C=C(C[C@H](O)[C@H](CC1CCCCC1)NC(=O)[C@H](Cc1ccccc1)NC(=O)[C@H](Cc1ccccc1)NC(=O)OC(C)(C)C)C(=O)NCC(C)(C)CN(C)C	8.5 nM	–
C=C(C[C@H](O)[C@H](CC1CCCCC1)NC(=O)[C@H](Cc1c[nH]cn1)NC(=O)[C@H](CO)NC(=O)OC(C)(C)C)C(=O)NCCC(C)C	2000 nM	–
C=C(C[C@H](O)[C@H](CC1CCCCC1)NC(=O)[C@H](C)NC(=O)[C@H](Cc1ccccc1)NC(=O)OC(C)(C)C)C(=O)NCC1CCCCC1	50 nM	inhibition (Renin (Homo sapiens) [9]): 53%; inhibition (Renin (Homo sapiens) [10]): 49%
CC(C)CNC(=O)[C@](O)(CCl)C[C@H](O)[C@H](CC1CCCCC1)NC(=O)[C@H](Cc1cnc[nH]1)NC(=O)[C@H](Cc1ccccc1)NC(=O)OC(C)(C)C	0.8 nM	–
CC(C)CNC(=O)[C@@](O)(CN=[N+]=[N-])C[C@H](O)[C@H](CC1CCCCC1)NC(=O)[C@H](Cc1cnc[nH]1)NC(=O)[C@H](Cc1ccccc1)NC(=O)OC(C)(C)C	20 nM	–
C=C(C[C@H](O)[C@H](CC1CCCCC1)NC(=O)[C@H](Cc1c[nH]cn1)NC(=O)[C@H](Cc1ccccc1)NC(C)=O)C(=O)NCCC(C)C	4 nM	–
C=C(C[C@H](O)[C@H](CC1CCCCC1)NC(=O)[C@H](C)NC(=O)[C@H](Cc1ccccc1)NC(=O)OC(C)(C)C)C(=O)NCCN(C)C	400 nM	–
C=C(C[C@H](O)[C@H](CC1CCCCC1)NC(=O)[C@H](Cc1c[nH]cn1)NC(=O)[C@H](Cc1ccccc1)NC(=O)OC(C)(C)C)C(=O)NCC(C)(C)CN(C)C	5 nM	–
CC(C)CNC(=O)[C@](O)(CC(C)C)C[C@H](O)[C@H](CC1CCCCC1)NC(=O)[C@H](Cc1c[nH]cn1)NC(=O)[C@H](Cc1ccccc1)NC(=O)OC(C)(C)C	30 nM	–
